Molecules are shown by their SMILES.

Sequence of D(1A) dopamine receptor (P21728 whole entry): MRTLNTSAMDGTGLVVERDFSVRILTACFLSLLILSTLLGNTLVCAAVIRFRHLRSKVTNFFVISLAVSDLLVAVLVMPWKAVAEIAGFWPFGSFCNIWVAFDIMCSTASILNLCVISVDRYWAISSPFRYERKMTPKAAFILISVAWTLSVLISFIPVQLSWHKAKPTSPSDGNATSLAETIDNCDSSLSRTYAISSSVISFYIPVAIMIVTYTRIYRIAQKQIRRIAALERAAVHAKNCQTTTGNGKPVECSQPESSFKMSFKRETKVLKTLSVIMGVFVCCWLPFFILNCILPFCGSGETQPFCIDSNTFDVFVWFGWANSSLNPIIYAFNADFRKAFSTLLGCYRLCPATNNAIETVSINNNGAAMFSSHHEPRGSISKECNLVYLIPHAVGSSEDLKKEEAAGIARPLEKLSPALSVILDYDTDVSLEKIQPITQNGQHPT
Sequence of Alpha adrenergic receptor 1A and 1D (Rattus norvegicus) (P23944 whole entry, looked up): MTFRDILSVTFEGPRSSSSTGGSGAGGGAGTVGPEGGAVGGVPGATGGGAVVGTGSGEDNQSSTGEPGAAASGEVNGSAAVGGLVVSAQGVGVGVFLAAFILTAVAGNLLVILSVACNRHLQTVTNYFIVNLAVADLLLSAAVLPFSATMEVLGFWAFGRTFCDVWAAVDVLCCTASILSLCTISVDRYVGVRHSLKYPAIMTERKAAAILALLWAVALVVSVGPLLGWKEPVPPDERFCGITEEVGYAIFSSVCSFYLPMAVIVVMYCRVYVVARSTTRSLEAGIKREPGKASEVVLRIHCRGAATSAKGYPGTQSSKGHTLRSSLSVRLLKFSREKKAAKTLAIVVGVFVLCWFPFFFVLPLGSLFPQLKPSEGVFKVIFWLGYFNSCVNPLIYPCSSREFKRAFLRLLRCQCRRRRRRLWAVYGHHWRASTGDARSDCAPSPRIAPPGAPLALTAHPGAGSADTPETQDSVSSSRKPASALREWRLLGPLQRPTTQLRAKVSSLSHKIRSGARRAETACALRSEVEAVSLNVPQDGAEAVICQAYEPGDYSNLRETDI
Sequence of Alpha adrenergic receptor 1A and 1D (Rattus norvegicus) (P43140 whole entry, looked up): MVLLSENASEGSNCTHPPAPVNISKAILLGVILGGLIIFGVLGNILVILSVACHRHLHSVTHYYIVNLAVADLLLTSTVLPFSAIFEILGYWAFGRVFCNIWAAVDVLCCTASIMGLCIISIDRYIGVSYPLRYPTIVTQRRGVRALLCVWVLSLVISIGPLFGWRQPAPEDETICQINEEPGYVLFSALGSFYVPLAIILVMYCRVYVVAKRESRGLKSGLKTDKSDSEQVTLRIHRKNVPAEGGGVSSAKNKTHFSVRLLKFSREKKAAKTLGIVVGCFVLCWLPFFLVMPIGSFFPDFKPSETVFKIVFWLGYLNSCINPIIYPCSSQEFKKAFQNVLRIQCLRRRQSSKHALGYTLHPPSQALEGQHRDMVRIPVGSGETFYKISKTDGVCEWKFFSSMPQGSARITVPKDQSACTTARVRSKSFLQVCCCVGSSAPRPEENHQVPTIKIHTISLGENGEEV

For the first experiment, the species on record is Homo sapiens. Description: Selectivity for dopamine D1 over adrenergic alpha-1 receptor. Summed up:
(§1)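 Selectivity is the ratio of Ki at 5-HT1A, D1 or D2 to Ki at α1. Ki values are means (±SD) of three separate experiments.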
`Cc1ccc(-c2cc3c(=O)n(CCN4CCN(c5ccccc5Cl)CC4)c(=O)[nH]c3[nH]2)cc1`: the Ratio Ki worked out at 33.
On the same count and under the same terms, for `O=c1[nH]c2[nH]c(-c3ccc(Cl)cc3)cc2c(=O)n1CCN1CCN(c2ccccc2Cl)CC1` the value was 206.
The same measure, in the same setting: to `COc1ccc(-c2cc3c(=O)n(CCN4CCN(c5ccccc5Cl)CC4)c(=O)[nH]c3[nH]2)cc1` belongs 17; to `Cc1ccc(-c2cc3[nH]c(=O)n(CCN4CCN(c5ccccc5Cl)CC4)c(=O)c3[nH]2)cc1`, greater than 500.

The species named for the next experiment is Homo sapiens. Description: Selectivity for 5HT1A over adrenergic alpha-1 receptor. In outline: as §1
Regarding `Cc1ccc(-c2cc3c(=O)n(CCN4CCN(c5ccccc5Cl)CC4)c(=O)[nH]c3[nH]2)cc1`, the Ratio Ki was found to be 155.
Consider `O=c1[nH]c2[nH]c(-c3ccc(Cl)cc3)cc2c(=O)n1CCN1CCN(c2ccccc2Cl)CC1`, for which the Ratio Ki came to 573.
As to `COc1ccc(-c2cc3c(=O)n(CCN4CCN(c5ccccc5Cl)CC4)c(=O)[nH]c3[nH]2)cc1`, the Ratio Ki amounted to 65.
Still for that read-out and setting: to `Cc1ccc(-c2cc3[nH]c(=O)n(CCN4CCN(c5ccccc5Cl)CC4)c(=O)c3[nH]2)cc1` belongs greater than 500.

In a further experiment the target is T1, Alpha-1B adrenergic receptor (Rattus norvegicus) (UniProt P15823).
T1 sequence (whole entry): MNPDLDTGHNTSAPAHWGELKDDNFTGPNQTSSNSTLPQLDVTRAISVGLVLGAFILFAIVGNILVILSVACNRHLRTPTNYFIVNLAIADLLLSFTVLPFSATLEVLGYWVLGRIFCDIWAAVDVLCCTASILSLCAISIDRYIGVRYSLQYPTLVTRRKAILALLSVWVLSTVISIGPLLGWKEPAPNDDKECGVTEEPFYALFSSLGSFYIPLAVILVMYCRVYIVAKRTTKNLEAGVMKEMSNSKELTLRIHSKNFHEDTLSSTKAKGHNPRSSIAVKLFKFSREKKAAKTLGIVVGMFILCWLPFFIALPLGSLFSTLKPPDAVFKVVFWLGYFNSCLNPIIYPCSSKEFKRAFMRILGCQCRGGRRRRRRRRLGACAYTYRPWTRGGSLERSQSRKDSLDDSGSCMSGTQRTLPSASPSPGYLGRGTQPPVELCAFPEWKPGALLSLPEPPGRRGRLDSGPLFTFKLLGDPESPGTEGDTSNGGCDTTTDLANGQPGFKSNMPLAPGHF
Kind of experiment: Antagonistic activity at ADRA1B in rat spleen. Type of experiment: functional, tissue-based. In outline:
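Antagonism in isolated rat tissues: prostatic vas deferens (α1A), spleen (α1B), thoracic aorta (α1D). Each compound tested at a single concentration, and each concentration was investigated at least four times. pKb was calculated by the van Rossum method. pA2 was derived from Arunlakshana–Schild plots. WB4101 was used as the standard.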
The term pKb denotes the negative decadic logarithm of the Kb, by convention in mol/L. High values mean a low Kb, low ones a high Kb. `Cc1ccc(-c2cc3c(=O)n(CCN4CCN(c5ccccc5Cl)CC4)c(=O)[nH]c3[nH]2)cc1` had a negative-log Kb (pKb) of 7.5.
Same read-out and setting: for `O=c1[nH]c2[nH]c(-c3ccc(Cl)cc3)cc2c(=O)n1CCN1CCN(c2ccccc2Cl)CC1` the value was 6.64; for `COc1ccc(-c2cc3c(=O)n(CCN4CCN(c5ccccc5Cl)CC4)c(=O)[nH]c3[nH]2)cc1`, 8.03.
On the same count and under the same terms, for `Cc1ccc(-c2cc3[nH]c(=O)n(CCN4CCN(c5ccccc5Cl)CC4)c(=O)c3[nH]2)cc1` the value was 6.37.

A further experiment addresses T2, Adrenergic receptor alpha-1 (Homo sapiens, UniProt P35348+P25100+P35368).
T2 sequence (P35348 whole entry): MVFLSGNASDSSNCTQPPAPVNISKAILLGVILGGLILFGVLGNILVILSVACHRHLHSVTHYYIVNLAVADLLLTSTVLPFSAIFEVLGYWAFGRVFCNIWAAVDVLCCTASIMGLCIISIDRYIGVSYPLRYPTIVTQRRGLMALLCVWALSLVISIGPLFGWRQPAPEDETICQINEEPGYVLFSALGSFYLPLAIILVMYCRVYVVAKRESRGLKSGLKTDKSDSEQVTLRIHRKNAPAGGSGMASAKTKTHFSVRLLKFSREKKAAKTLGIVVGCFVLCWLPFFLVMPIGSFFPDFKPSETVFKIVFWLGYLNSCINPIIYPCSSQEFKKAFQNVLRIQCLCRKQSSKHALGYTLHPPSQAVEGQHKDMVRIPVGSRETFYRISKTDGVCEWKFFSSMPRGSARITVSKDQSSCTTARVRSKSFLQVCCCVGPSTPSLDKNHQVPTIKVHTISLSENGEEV
T2 sequence (P25100 whole entry): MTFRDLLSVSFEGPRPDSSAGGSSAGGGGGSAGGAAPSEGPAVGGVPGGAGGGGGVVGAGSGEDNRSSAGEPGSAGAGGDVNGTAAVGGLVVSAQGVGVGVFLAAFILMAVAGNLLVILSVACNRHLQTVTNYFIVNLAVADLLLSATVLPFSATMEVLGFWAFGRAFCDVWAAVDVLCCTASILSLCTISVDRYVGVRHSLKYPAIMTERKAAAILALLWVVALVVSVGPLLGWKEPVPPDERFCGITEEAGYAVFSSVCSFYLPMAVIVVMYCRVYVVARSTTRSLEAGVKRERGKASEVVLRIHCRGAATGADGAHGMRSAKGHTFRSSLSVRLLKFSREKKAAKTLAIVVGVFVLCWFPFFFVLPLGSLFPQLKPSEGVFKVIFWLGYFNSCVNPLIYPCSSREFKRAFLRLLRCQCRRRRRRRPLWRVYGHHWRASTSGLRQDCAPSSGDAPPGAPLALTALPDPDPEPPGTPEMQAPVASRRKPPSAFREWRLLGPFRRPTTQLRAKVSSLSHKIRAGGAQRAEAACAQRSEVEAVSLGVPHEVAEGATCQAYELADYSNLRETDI
T2 sequence (P35368 whole entry): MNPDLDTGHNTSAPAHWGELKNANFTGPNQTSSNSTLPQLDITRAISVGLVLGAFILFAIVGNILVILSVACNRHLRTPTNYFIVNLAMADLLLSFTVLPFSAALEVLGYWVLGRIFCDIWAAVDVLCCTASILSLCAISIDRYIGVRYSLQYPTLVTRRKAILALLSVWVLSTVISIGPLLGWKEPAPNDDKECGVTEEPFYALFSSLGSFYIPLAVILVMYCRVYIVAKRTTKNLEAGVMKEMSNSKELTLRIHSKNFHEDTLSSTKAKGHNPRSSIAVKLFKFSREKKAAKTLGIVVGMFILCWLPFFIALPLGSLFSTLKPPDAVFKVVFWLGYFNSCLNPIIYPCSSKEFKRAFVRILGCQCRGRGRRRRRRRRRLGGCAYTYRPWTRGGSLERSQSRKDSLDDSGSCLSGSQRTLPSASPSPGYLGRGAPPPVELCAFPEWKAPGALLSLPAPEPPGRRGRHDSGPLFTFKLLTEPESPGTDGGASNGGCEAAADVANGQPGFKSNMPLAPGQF
Description: Binding affinity to adrenergic alpha-1 receptor. The experiment is classed as protein assay.
In general, Ki refers to a measure of affinity in units of concentration, obtained from inhibition or displacement. Higher therefore signals lower affinity. `Cc1ccc(-c2cc3c(=O)n(CCN4CCN(c5ccccc5Cl)CC4)c(=O)[nH]c3[nH]2)cc1` had an inhibitory constant (Ki) of 0.01171 µM.
Still for that read-out and setting: to `O=c1[nH]c2[nH]c(-c3ccc(Cl)cc3)cc2c(=O)n1CCN1CCN(c2ccccc2Cl)CC1` belongs 0.00264 µM.
Same read-out and setting: for `COc1ccc(-c2cc3c(=O)n(CCN4CCN(c5ccccc5Cl)CC4)c(=O)[nH]c3[nH]2)cc1` the value was 0.0164 µM.
`Cc1ccc(-c2cc3[nH]c(=O)n(CCN4CCN(c5ccccc5Cl)CC4)c(=O)c3[nH]2)cc1` returned a Ki of 0.01726 µM.

The species named for the next experiment is Rattus norvegicus. Kind of experiment: Selectivity for ADRA1D over ADRA1B. In outline:
(§2)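 Subtype selectivity is the antilog of the difference between the pKb values at α1A, α1B and α1D, measured in isolated rat prostatic vas deferens, spleen and thoracic aorta.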
For the compound `Cc1ccc(-c2cc3c(=O)n(CCN4CCN(c5ccccc5Cl)CC4)c(=O)[nH]c3[nH]2)cc1`, the Ratio pKb came to 2.
Still for that read-out and setting: for `O=c1[nH]c2[nH]c(-c3ccc(Cl)cc3)cc2c(=O)n1CCN1CCN(c2ccccc2Cl)CC1` the value was 10; for `COc1ccc(-c2cc3c(=O)n(CCN4CCN(c5ccccc5Cl)CC4)c(=O)[nH]c3[nH]2)cc1`, 0.5.
On the same count and under the same terms, to `Cc1ccc(-c2cc3[nH]c(=O)n(CCN4CCN(c5ccccc5Cl)CC4)c(=O)c3[nH]2)cc1` belongs 1.

Another experiment addresses D(1A) dopamine receptor (Homo sapiens, UniProt P21728). Kind of experiment: Binding affinity to dopamine D1 receptor.
For the compound `Cc1ccc(-c2cc3c(=O)n(CCN4CCN(c5ccccc5Cl)CC4)c(=O)[nH]c3[nH]2)cc1`, the Ki amounted to 0.389 µM.
On the same count and under the same terms, for `O=c1[nH]c2[nH]c(-c3ccc(Cl)cc3)cc2c(=O)n1CCN1CCN(c2ccccc2Cl)CC1` the value was 0.544 µM; for `COc1ccc(-c2cc3c(=O)n(CCN4CCN(c5ccccc5Cl)CC4)c(=O)[nH]c3[nH]2)cc1`, 0.272 µM.
Same read-out and setting: to `Cc1ccc(-c2cc3[nH]c(=O)n(CCN4CCN(c5ccccc5Cl)CC4)c(=O)c3[nH]2)cc1` belongs greater than 10 µM.

The target in a further experiment is Alpha adrenergic receptor 1A and 1B (Rattus norvegicus) (UniProt P15823+P43140). Kind of experiment: Selectivity for ADRA1B over ADRA1A. Type of experiment: protein assay. In outline: as §2
Sequence of Alpha adrenergic receptor 1A and 1B (Rattus norvegicus) (P43140 whole entry, looked up, one chain of several): as the sequence (P43140 whole entry, looked up) above
Turning to `Cc1ccc(-c2cc3c(=O)n(CCN4CCN(c5ccccc5Cl)CC4)c(=O)[nH]c3[nH]2)cc1`, the Ratio pKb stood at 2.
The same measure, in the same setting: for `O=c1[nH]c2[nH]c(-c3ccc(Cl)cc3)cc2c(=O)n1CCN1CCN(c2ccccc2Cl)CC1` the value was 2; for `COc1ccc(-c2cc3c(=O)n(CCN4CCN(c5ccccc5Cl)CC4)c(=O)[nH]c3[nH]2)cc1`, 4; for `Cc1ccc(-c2cc3[nH]c(=O)n(CCN4CCN(c5ccccc5Cl)CC4)c(=O)c3[nH]2)cc1`, 0.4.

The target in another experiment is T3, 5-hydroxytryptamine receptor 1A (Homo sapiens, UniProt P08908).
T3 sequence (P08908 whole entry): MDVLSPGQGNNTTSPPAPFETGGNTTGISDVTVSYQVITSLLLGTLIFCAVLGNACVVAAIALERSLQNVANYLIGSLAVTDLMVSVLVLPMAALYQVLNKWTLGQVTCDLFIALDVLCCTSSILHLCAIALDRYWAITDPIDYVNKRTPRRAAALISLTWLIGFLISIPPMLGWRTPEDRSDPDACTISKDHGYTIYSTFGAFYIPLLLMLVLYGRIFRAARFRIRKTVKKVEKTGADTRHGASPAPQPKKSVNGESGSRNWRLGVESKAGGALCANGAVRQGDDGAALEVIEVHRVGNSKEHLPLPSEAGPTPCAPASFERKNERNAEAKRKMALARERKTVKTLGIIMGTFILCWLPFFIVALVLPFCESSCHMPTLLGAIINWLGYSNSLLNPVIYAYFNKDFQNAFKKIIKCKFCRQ
Kind of experiment: Binding affinity to 5HT1A.
As for `Cc1ccc(-c2cc3c(=O)n(CCN4CCN(c5ccccc5Cl)CC4)c(=O)[nH]c3[nH]2)cc1`, the Ki is 1.81 µM.
`O=c1[nH]c2[nH]c(-c3ccc(Cl)cc3)cc2c(=O)n1CCN1CCN(c2ccccc2Cl)CC1` displayed a Ki of 1.51 µM.
The same measure, in the same setting: to `COc1ccc(-c2cc3c(=O)n(CCN4CCN(c5ccccc5Cl)CC4)c(=O)[nH]c3[nH]2)cc1` belongs 1.07 µM; to `Cc1ccc(-c2cc3[nH]c(=O)n(CCN4CCN(c5ccccc5Cl)CC4)c(=O)c3[nH]2)cc1`, greater than 10 µM.

Another experiment addresses Alpha adrenergic receptor 1A and 1D (Rattus norvegicus) (UniProt P23944+P43140). Description: Selectivity for ADRA1D over ADRA1A. Type of experiment: protein assay. In outline:
as §2
`Cc1ccc(-c2cc3c(=O)n(CCN4CCN(c5ccccc5Cl)CC4)c(=O)[nH]c3[nH]2)cc1`: the Ratio pKb was found to be 3.
Same read-out and setting: for `O=c1[nH]c2[nH]c(-c3ccc(Cl)cc3)cc2c(=O)n1CCN1CCN(c2ccccc2Cl)CC1` the value was 18; for `COc1ccc(-c2cc3c(=O)n(CCN4CCN(c5ccccc5Cl)CC4)c(=O)[nH]c3[nH]2)cc1`, 2.
The same measure, in the same setting: for `Cc1ccc(-c2cc3[nH]c(=O)n(CCN4CCN(c5ccccc5Cl)CC4)c(=O)c3[nH]2)cc1` the value was 0.5.

In another experiment the target is D(2) dopamine receptor (Homo sapiens, UniProt P14416). Description: Binding affinity to dopamine D2 receptor.
Sequence of D(2) dopamine receptor (P14416 whole entry): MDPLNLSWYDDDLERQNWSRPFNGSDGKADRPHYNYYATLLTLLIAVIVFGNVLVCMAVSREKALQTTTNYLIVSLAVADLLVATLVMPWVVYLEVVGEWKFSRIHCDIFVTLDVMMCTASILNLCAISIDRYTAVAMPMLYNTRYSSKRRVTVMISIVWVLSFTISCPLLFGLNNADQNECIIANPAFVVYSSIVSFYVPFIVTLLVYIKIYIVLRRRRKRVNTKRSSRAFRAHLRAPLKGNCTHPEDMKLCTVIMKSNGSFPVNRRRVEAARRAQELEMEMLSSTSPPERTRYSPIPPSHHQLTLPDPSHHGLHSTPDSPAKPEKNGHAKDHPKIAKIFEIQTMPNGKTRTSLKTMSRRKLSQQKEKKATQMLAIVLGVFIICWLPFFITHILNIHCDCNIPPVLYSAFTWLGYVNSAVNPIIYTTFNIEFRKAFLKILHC
`Cc1ccc(-c2cc3c(=O)n(CCN4CCN(c5ccccc5Cl)CC4)c(=O)[nH]c3[nH]2)cc1` showed a Ki of 1.72 µM.
Still for that read-out and setting: for `O=c1[nH]c2[nH]c(-c3ccc(Cl)cc3)cc2c(=O)n1CCN1CCN(c2ccccc2Cl)CC1` the value was 2.37 µM; for `COc1ccc(-c2cc3c(=O)n(CCN4CCN(c5ccccc5Cl)CC4)c(=O)[nH]c3[nH]2)cc1`, 0.165 µM; for `Cc1ccc(-c2cc3[nH]c(=O)n(CCN4CCN(c5ccccc5Cl)CC4)c(=O)c3[nH]2)cc1`, greater than 10 µM.
